Screens from PubChem.
CHO parental Ca – counter-screen for OX1R antagonists: effect in parental CHO cells; parental CHO-K1, ATP-induced calcium, Fluo-8 fluorescence; inhibition, % at 5.6 µM; hit rate 0.63% among 330,000;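 active = inhibition above that plate's mean sample inhibition plus 3 SD, cut at about 26% in these data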;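 also: 0% = ATP-challenged DMSO wells and 100% = DMSO wells without ATP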
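Test system: untransfected parental CHO cell line; also added: ATP stimulus; dosing: 5.6 µM, single dose; signal: calcium-sensitive Fluo-8 fluorescence; measure: percent inhibition of ATP-evoked calcium rise, normalized to controls; benchmarks: low control ATP plus DMSO, high control DMSO only; replication: one well per compound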
GPR7 antag – blocks human GPR7 receptor signaling. hit rate 1.1% among 290,000. inhibition, % at 4.4 µM. P48145. GPR7-expressing cells, fluorescence antagonist assay; in the data active = inhibition above about 16%, passing the limit was not always enough;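 also: cells stimulated with the agonist NPW; 0% = agonist with vehicle and 100% = vehicle without agonist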
Target sequence (P48145 whole entry, looked up): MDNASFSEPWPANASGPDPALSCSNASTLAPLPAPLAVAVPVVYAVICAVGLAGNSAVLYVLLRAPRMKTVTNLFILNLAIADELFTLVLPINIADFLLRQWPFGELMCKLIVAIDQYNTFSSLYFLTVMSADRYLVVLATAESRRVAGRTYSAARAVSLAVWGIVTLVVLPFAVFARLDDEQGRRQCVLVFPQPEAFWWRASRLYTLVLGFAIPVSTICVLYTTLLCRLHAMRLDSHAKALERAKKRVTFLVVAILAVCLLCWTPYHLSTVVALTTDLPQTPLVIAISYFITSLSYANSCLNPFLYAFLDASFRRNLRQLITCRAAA
TAAR1 antag – human TAAR1 antagonism | Q96RJ0 | inhibition, % at 3 µM | CHO RD-HGA16 TAAR1, Fluo-8 calcium fluorescence, antagonist | hit rate 1.5% among 360,000;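 active = inhibition above a per-plate cutoff, the mean inhibition of test compounds on that plate plus 3 SD, cut at about 49% in these data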;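 also: 0% = DMSO plus EC80 beta-PEA response and 100% = DMSO alone without agonist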
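Test system – hTAAR1-expressing CHO RD-HGA16 cells, Gα16-coupled · Reagent – β-PEA at EC80 concentration, post-compound challenge · Compound dosing – 3 µM, single point · Timing – 140 s kinetic read after compound, 140 s after agonist · Detection – Fluo-8 intracellular calcium dye fluorescence, real-time kinetic reads · Control set – DMSO and EC80 PEA controls · Repeats – n of 1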
TAAR1 ag – human TAAR1 agonism. hit rate 0.99% among 360,000. CHO RD-HGA16 TAAR1, Fluo-8 calcium fluorescence; vehicle wells 0%, saturating PEA agonist 100%. Q96RJ0. activation, % at 3 µM;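 active = activation above the mean activation of all test compounds in the run plus 3 SD, cut at about 38% in these data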
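System: CHO-derived RD-HGA16 cells with stable Gα16 and human TAAR1 / Times: 17-24 h plating, Fluo-8 75 min 37 °C, 30 min RT / Technique: calcium-sensitive Fluo-8 signal, excitation 470-495, emission 515-575 nm / Measure: % activation relative to PEA EC100 response / Benchmarks: DMSO and PEA EC100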
OX1R antag-1 – blocks the human orexin 1 receptor; O43613; CHO/OX1R cells, Fluo-8 calcium fluorescence, orexin A; inhibition, % at 5 µM; hit rate 0.43% among 330,000; AID 434989;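 active = inhibition above its plate's threshold, mean inhibition of all tested compounds on the plate plus 3 SD, cut at about 37% in these data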;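 also: 0% = orexin A challenge wells and 100% = SB-334867-A antagonist wells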
Target sequence (O43613 whole entry, looked up): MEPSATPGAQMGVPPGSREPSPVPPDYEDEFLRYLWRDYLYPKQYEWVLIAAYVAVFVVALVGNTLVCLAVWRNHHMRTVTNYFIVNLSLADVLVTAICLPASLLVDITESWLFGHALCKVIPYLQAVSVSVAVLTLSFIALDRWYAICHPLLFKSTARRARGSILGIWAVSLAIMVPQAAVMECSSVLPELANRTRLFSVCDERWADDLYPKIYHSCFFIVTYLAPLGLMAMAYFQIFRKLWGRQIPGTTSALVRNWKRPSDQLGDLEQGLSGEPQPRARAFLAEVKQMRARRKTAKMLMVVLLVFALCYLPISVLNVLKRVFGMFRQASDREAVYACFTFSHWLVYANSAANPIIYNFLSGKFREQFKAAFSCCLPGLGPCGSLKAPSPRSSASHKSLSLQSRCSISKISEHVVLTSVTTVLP
OX1R antag-2 – blocks the human orexin 1 receptor. hit rate 1.8% among 330,000. AID 485270. inhibition, % at 6.6 µM. OX1R-expressing cells, FRET antagonist read-out; in the data active = inhibition mostly above about 38%, no sharp cut-off; inactive = mostly below about 40%;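 also: 0% = agonist challenge alone and 100% = reference antagonist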
nonsel antag count – nonselective antagonism, TAAR1 counter-screen | shares compounds with TAAR1 antag | inhibition, % at 3 µM | hit rate 77% among 2,400 | counterscreen cell line, calcium fluorescence, antagonist mode; in the data active = inhibition above about 22%;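 also: CHO-Ga16 host cells stimulated with ATP at an EC80 level; 0% = agonist EC80 plus vehicle and 100% = vehicle without agonist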
TAAR1 ant conf – confirmation of human TAAR1 antagonists; shares compounds with TAAR1 antag; TAAR1-expressing cells, fluorescence antagonist read-out; inhibition, % at 3 µM; hit rate 40% among 2,400; in the data active = inhibition above about 49%;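 also: CHO-Ga16 host cells challenged with agonist PEA near its EC80; 0% = agonist at EC80 plus vehicle and 100% = vehicle with no agonist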
Ga16 ag counter – nonselective Ga16 agonism, counter-screen; shares compounds with TAAR1 antag; Ga16-expressing cells, calcium fluorescence, agonist counterscreen; activation, % at 3 µM; hit rate 18% among 2,400; in the data active = activation above about 12%;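 also: 0% = vehicle wells and 100% = saturating stimulus response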
TAAR1 ag counter – TAAR1 agonism, antagonist counter-screen. shares compounds with TAAR1 antag. hTAAR1 cell line, fluorescence activation, agonist mode. activation, % at 3 µM. hit rate 2% among 2,400; in the data active = activation above about 37%;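 also: CHO cells stably expressing TAAR1 with calcium dye readout; 0% = DMSO vehicle and 100% = full agonist response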
* = called active by the depositor; nt = not tested or not shown. Sampled rows, rich in hits. Any-hit rate of the full collection: about 4.6%.

SMILES	CHO parental Ca	GPR7 antag	TAAR1 antag	TAAR1 ag	OX1R antag-1	OX1R antag-2	nonsel antag count	TAAR1 ant conf	Ga16 ag counter	TAAR1 ag counter
O=C1[C@H]2[C@@H](/C=C/c3ccccc3)N3C(=O)CN(Cc4ccccn4)C(=O)[C@@]3(Cc3ccccc3)[C@H]2C(=O)N1c1ccccc1	-18.0	-10.3	69.7*	23.4	-31.7	16.3	28.1*	48.3	10.2	8.3
Cc1cccc2cc(COC(=O)C3CCCO3)c(=O)[nH]c12 (centres undefined)	-11.8	-5.0	-1.4	-2.5	-27.6	20.3	nt	nt	nt	nt
O=[N+]([O-])c1cccnc1SCc1c(F)cccc1Cl	-7.4	-18.1	52.4*	10.4	-30.7	24.0	15.6	27.1	3.3	8.6
N#CCSc1ccc2nc(-c3ccccc3)cn2n1	-10.8	-1.0	-14.5	2.3	-4.5	19.5	nt	nt	nt	nt
Fc1cccc(-c2cc3nc4c(c(N5CCOCC5)n3n2)CCCC4)c1	-36.1	-10.8	49.2*	6.6	-14.1	12.0	18.3	25.9	5.2	10.9
Cc1cc(C)cc(OCC(=O)Nc2ccc(N3CCN(C(=O)c4ccco4)CC3)cc2)c1	5.2	-10.3	74.3*	22.8	9.6	26.4	43.4*	62.4*	12.1*	8.7
Cc1ccc(-c2cc(-c3ccc(F)cc3)c(C#N)c(N)n2)o1	0.2	-6.0	57.0*	-0.7	-9.7	6.4	16.9	35.3	-1.1	-2.2
COc1ccc(C(NC(N)=O)c2ccccc2)cc1 (centres undefined)	-1.6	-0.9	-6.0	5.2	-1.0	0.9	nt	nt	nt	nt
CCOC(=O)C1=C(CC)Nc2ccccc2N=C1NC(=O)CCNC(C)=O	-2.6	-1.2	-20.2	1.8	2.9	24.4	nt	nt	nt	nt
COc1ccc2[nH]c3c(=O)n(/N=C/[C@H]4C(C)C=C(C)CC4C)c(=O)[nH]c3c2c1 (some centres undefined)	-8.3	15.0	60.2*	18.3	-18.2	24.4	34.4*	48.2	9.2	10.3
CC(=O)c1c(C)oc2ccc(N(C(C)=O)S(=O)(=O)c3ccc(F)cc3C)cc12	-9.9	-23.0	-12.0	-0.4	-16.9	7.9	nt	nt	nt	nt
CCOC(=O)CC(NC(=O)c1ccccc1)c1ccc(OC)cc1 (centres undefined)	-12.2	-8.7	-8.8	3.1	-18.3	14.7	nt	nt	nt	nt
CNC(=O)C(C)c1ncc(C(F)(F)F)cc1Cl (centres undefined)	-13.0	-7.2	98.2*	-2.6	-26.1	16.7	2.4	-5.2	-0.7	-1.8
Cc1ccc(OC(=O)CCC(=O)OCCCC(F)(F)C(F)(F)F)cc1	-0.9	3.8	-0.5	1.8	-9.1	6.5	nt	nt	nt	nt
Oc1ccc(-c2csc(NCc3ccco3)n2)cc1	-13.3	-9.0	104.0*	-1.9	-18.6	20.7	-2.6	-2.1	0.3	-3.6
Cc1ccccc1N(C(=O)c1snc(C(N)=O)c1N)C(C(=O)NCc1ccccc1)c1ccc(O)cc1 (centres undefined)	-13.9	1.0	64.1*	26.6	1.4	20.4	29.8*	54.5*	9.8	12.7
CC(C)NC(=O)C1(C)CCN1Cc1ccc(-c2ccccc2)cc1 (centres undefined)	nt	nt	-17.9	-1.4	nt	nt	nt	nt	nt	nt
C/C(=N\NC(=O)c1ccc([N+](=O)[O-])cc1Cl)c1ccccc1	-6.4	-7.9	5.6	-0.8	-12.9	21.1	nt	nt	nt	nt
Clc1ccc(CN2C3=NCCCN3c3ccccc32)cc1	-21.0	4.0	-4.8	5.3	-28.8	2.6	nt	nt	nt	nt
COc1ccc(CCNC(=O)C(=O)NCC2CCCN2S(=O)(=O)c2cc(C)ccc2C)cc1 (centres undefined)	-24.6	nt	72.8*	16.7	-30.2	11.7	27.9*	53.3*	11.1	12.8
Cc1ccccc1N(C(=O)c1snc(C(N)=O)c1N)C(C(=O)NC1CCCCC1)c1ccc(O)cc1 (centres undefined)	-9.3	4.2	72.5*	2.6	-10.9	8.2	19.8	56.2*	5.3	2.7
CCC(CO)Oc1cc(NCc2cccc(OC)c2)c2ncn(C(C)C)c2c1 (centres undefined)	-8.0	nt	106.2*	13.9	-22.4	16.9	9.2	1.7	0.4	0.5
Fc1ccc(-c2nc3c(Cl)cc(C(F)(F)F)cn3c2Cc2cccc(Cl)c2)cc1	nt	nt	-1.6	-0.1	nt	nt	nt	nt	nt	nt
COc1ccc(Nc2ncc(C(=O)N3CCN(Cc4ccccc4)CC3)c3ccccc23)cc1	-9.1	-0.8	67.4*	18.2	-24.6	5.0	33.4*	51.5*	14.1*	13.2
CCC(CC)C(=O)c1c[nH]c(C(=O)NCc2ccncc2)c1	-5.6	1.0	-25.4	0.6	-8.6	22.6	nt	nt	nt	nt
SMILES	CHO parental Ca	GPR7 antag	TAAR1 antag	TAAR1 ag	OX1R antag-1	OX1R antag-2	nonsel antag count	TAAR1 ant conf	Ga16 ag counter	TAAR1 ag counter
Fc1cccc(-c2c(-c3ccccc3)ncc3cc(F)ccc23)c1	-30.8	nt	72.1*	23.4	-25.3	6.0	11.3	23.2	6.9	11.8
CC1(C)C(=O)N(CCN2CCC(C(=O)c3ccc(F)cc3)CC2)c2ccccc21	-13.6	nt	86.9*	12.8	-16.5	18.6	36.7*	56.5*	12.1*	10.5
O=C(Nc1nc(-c2cc(F)ccc2F)cs1)c1cccc(N2C(=O)CCC2=O)c1	24.8	nt	74.9*	28.7	-10.2	25.5	47.6*	59.5*	21.7*	18.0
COc1ccc(NC(=O)C2Cc3c(-c4cccc(C(C)=O)c4)ccnc3O2)cc1 (centres undefined)	nt	nt	-3.7	1.0	nt	nt	nt	nt	nt	nt
Cc1ccc(-c2ccc(/C=C3\C(=O)ON=C3c3ccccc3)o2)c([N+](=O)[O-])c1	-7.4	-4.0	64.6*	21.0	3.3	22.1	77.9*	80.7*	23.9*	27.7
Cc1nc(N)sc1N=Nc1ccc(Br)cc1	8.2	1.8	-1.2	-0.5	3.2	8.7	nt	nt	nt	nt
Fc1ccc(-n2nnc(-c3cccnc3)n2)cc1	-17.9	-9.3	-3.8	0.7	-11.9	27.8	nt	nt	nt	nt
